# Measured values: ChEMBL document CHEMBL1131469, “Novel non-peptide fibrinogen receptor antagonists. 1. Synthesis and glycoprotein IIb-IIIa antagonistic activities of 1,3,4-trisubstituted 2-oxopiperazine derivatives incorporating side-chain functions of the RGDF peptide” (J Med Chem, 1998)
# Peptide text beside a SMILES is read from it.
# Target: Integrin alpha-IIb/beta-3 (Homo sapiens, UniProt P05106+P08514)
# Assay: Ability to inhibit binding of biotin-labeled human fibrinogen to immobilized fibrinogen receptor purified from human erythroleukemia (HEL) cells.
# Procedure, shortened: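 Purified GP IIb-IIIa (1 μg/mL, pH 7.4 Tris/NaCl/CaCl2 buffer) coated overnight at 4 °C, blocked with 3.5% BSA 2 h at 30 °C. Wells then incubated with 1 nM biotinylated fibrinogen plus graded compound concentrations, 3 h at 30 °C. IC50 from dose–response curves.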
# Chain of Integrin alpha-IIb/beta-3 (P05106 27-788 limits assumed): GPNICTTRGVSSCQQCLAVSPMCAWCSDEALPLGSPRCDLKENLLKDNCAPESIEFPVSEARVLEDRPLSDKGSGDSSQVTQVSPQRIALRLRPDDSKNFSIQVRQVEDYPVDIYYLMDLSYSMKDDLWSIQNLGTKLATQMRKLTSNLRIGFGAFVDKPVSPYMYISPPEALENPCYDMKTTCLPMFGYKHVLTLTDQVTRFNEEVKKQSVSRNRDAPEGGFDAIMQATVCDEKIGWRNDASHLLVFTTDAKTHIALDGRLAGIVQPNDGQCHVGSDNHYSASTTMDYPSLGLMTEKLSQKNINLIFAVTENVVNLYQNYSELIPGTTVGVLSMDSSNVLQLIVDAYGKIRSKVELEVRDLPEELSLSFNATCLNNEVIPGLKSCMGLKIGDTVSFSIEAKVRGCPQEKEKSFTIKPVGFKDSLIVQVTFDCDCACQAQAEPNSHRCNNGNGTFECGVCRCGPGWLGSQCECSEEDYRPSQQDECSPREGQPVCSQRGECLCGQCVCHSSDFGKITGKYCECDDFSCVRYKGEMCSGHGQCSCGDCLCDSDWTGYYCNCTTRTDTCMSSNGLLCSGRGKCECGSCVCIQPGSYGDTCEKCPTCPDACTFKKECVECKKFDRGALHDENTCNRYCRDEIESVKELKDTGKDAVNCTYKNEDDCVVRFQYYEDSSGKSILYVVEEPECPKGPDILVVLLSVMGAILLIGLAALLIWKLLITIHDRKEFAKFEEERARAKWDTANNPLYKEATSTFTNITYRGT
# Chain of Integrin alpha-IIb/beta-3 (P08514 32-887 limits assumed): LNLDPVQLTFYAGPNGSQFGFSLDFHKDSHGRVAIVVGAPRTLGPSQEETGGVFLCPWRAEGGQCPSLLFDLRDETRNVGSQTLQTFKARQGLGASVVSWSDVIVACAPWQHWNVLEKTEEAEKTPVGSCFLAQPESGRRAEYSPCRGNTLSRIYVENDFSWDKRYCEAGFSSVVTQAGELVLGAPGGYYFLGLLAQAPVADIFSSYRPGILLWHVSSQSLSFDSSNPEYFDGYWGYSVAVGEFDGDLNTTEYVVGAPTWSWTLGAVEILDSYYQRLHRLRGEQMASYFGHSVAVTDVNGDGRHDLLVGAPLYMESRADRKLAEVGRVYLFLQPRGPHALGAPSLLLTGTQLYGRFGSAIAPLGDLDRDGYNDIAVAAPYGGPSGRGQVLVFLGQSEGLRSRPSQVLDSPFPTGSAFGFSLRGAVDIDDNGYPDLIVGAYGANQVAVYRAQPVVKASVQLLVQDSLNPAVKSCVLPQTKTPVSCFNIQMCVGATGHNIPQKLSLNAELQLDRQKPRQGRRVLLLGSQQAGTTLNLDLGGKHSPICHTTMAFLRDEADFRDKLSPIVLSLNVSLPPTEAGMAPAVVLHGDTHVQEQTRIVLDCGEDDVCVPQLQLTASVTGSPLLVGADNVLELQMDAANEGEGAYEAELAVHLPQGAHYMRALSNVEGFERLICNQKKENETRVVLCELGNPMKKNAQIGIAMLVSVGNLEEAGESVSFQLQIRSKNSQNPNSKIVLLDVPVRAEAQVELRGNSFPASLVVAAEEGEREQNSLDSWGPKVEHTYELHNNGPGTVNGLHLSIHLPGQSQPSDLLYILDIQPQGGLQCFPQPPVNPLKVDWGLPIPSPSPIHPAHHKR
# Chain of Integrin alpha-IIb/beta-3 (P08514 891-1039 limits assumed): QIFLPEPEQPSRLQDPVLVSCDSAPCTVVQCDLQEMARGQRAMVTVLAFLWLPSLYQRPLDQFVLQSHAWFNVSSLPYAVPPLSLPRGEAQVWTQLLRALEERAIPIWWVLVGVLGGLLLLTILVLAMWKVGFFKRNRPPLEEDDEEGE
row,Compound,IC50 [nM]
1,N=C(N)c1cccc(C(=O)NCC(=O)N2CCN(CC(=O)O)C(=O)[C@@H]2CC(=O)O)c1,130
2,N=C(N)c1ccc(C(=O)NCC(=O)N2CCN(CC(N)=O)C(=O)[C@@H]2CC(=O)O)cc1,330
3,CN(C)C(N)=Nc1ccc(C(=O)NCC(=O)N2CCN(CC(=O)O)C(=O)[C@@H]2CC(=O)O)cc1,210
4,N=C(N)NCCC[C@H](N)C(=O)NCC(=O)N[C@@H](CC(=O)O)C(=O)N[C@@H](Cc1ccccc1)C(=O)O (H-RGDF-OH),110

# The next compounds have a lower IC50 than those just listed; values first:
row,IC50 [nM],Compound
1,63,N=C(N)c1ccc(C(=O)NCC(=O)N2CCN(CCC(=O)O)C(=O)[C@@H]2CC(=O)O)cc1
2,20,N=C(N)NCC1CCC(C(=O)NCC(=O)N2CCN(CC(=O)O)C(=O)[C@@H]2CC(=O)O)CC1 (stereo not given in full)
3,16.4,COC(=O)C[C@@H]1C(=O)N(CC(=O)O)CCN1C(=O)CNC(=O)c1ccc(C(=N)N)cc1
4,1.95,N=C(N)c1ccc(C(=O)NCC(=O)N2CCN(CC(=O)O)C(=O)[C@@H]2Cc2ccccc2)cc1
5,0.29,COC(=O)CC[C@H]1C(=O)N(CC(=O)O)CCN1C(=O)CNC(=O)c1ccc(C(=N)N)cc1
6,0.21,N=C(N)c1ccc(C(=O)NCC(=O)N2CCN(CC(=O)O)C(=O)[C@@H]2CCC(=O)O)cc1
